Data as given in article PMC9683076 (Pharmacology Research & Perspectives, 2022).
Like-named read-outs stand apart in the source and are kept apart here.

Legend:
[1] = cited from earlier work
[2] = format: in vivo, human (healthy adult subjects)
How it was run: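 Single-centre, open-label, two-period study in healthy adults. Everolimus 0.75 mg given as a single dose alone on Period 1 Day 1. Blood concentrations gave Cmax, AUCinf, Tmax (median), C12 and t1/2. Natural-log parameters were compared by repeated-measures analysis.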

[3] = format: in vivo, human (healthy adult subjects); remark: listed apart in the source
[4] = 2 mg single-dose sirolimus with ketoconazole 200 mg BID at steady state; cited from earlier work
P-gp = conditions: cited from earlier work
[5] = digoxin with the 3D regimen; cited from earlier work
[6] = cited from earlier work; remark: listed apart in the source
[7] = everolimus co-administered with the 3D regimen vs alone
[8] = sirolimus 2 mg single dose alone, Period 1 Day 1, N = 11, blood, geometric mean (geometric %CV)
[9] = sirolimus co-administered with the 3D regimen vs alone

What does the source list for `CO[C@H]1C[C@@H]2CC[C@@H](C)[C@@](O)(O2)C(=O)C(=O)N2CCCC[C@H]2C(=O)O[C@H]([C@H](C)C[C@@H]2CC[C@@H](OCCO)[C@H](OC)C2)CC(=O)[C@H](C)/C=C(\C)[C@@H](O)[C@@H](OC)C(=O)[C@H](C)C[C@H](C)/C=C/C=C/C=C/1C` [Everolimus, everolimus]?
half-life ([1]; everolimus): ~30 h; increase in AUCinf [2, 7]: 27 fold; increase in Cmax [2, 7]: 4.7 fold; increase in t 1/2 [2, 7]: 2.8 fold; delay in Tmax ([2]; everolimus in the presence of the 3D regimen vs alone): 1 h; AUC(0-inf) ([2]; human, blood, 0.75 mg): 41.9 ng·h/mL; Cmax ([2]; human, blood, 0.75 mg): 3.33 ng/mL; concentration at 12 h ([2]; human, blood, 0.75 mg): 0.513 ng/mL; half-life ([2]; human, blood, 0.75 mg, t 1/2, everolimus 0.75 mg single dose alone, Period 1 Day 1, N = 12, blood, harmonic mean (pseudo-standard deviation)): 42 h

Which half-life ([1]; sirolimus) does the source give for `CO[C@H]1C[C@@H]2CC[C@@H](C)[C@@](O)(O2)C(=O)C(=O)N2CCCC[C@H]2C(=O)O[C@H]([C@H](C)C[C@@H]2CC[C@@H](O)[C@H](OC)C2)CC(=O)[C@H](C)/C=C(\C)[C@@H](O)[C@@H](OC)C(=O)[C@H](C)C[C@H](C)/C=C/C=C/C=C/1C` [Sirolimus, sirolimus] here?
The half-life was “approximately 62 h”.

And the half-life ([3]; human, blood, 2 mg, t 1/2, sirolimus 2 mg single dose alone, Period 1 Day 1, N = 11, blood, harmonic mean (pseudo-standard deviation))?
The half-life was 96 h.

What about the AUC(0-inf) ([3]; human, blood, oral, 2 mg) of the same compound?
Its AUC(0-inf) is 178 ng·h/mL.

What about the C24 [3, 8] of the same compound?
Its C24 is 1.14 (29) ng/m.

And the Cmax [3, 8]?
Its Cmax is 6.66 (33) ng/ml.

And the “t 1/2” value ([3]; sirolimus 2 mg single dose alone, Period 1 Day 1, N = 11, blood, harmonic mean (pseudo-standard deviation))?
The value was 96.3 (15) h.

And the Tmax ([3]; sirolimus 2 mg single dose alone, Period 1 Day 1, N = 11, blood, median (range))?
The Tmax was 2.5 (1.5–4.0) h.

What about the “increase in dose-normalized AUCinf” value [3, 9] of the same compound?
Its value is 38 fold.

What about the “increase in dose-normalized Cmax” value [3, 9] of the same compound?
Its value is 6.4 fold.

And the “increase in t 1/2” value [3, 9]?
The value was 2.6 fold.

And the “delay in Tmax” value ([3]; sirolimus in the presence of the 3D regimen vs alone)?
The value was 3.5 h.

What about the “increase in Cmax” value [4] of the same compound?
Its value is 4.3 fold.

With `COc1c(-c2ccc3cc(NS(C)(=O)=O)ccc3c2)cc(-n2ccc(=O)[nH]c2=O)cc1C(C)(C)C` [dasabuvir] as the compound, how does the “P-gp inhibition (in vitro data)” value (P-gp) read?
Its value is “potential inhibitors of P‐gp”.

Which results are given for `C[C@H]1O[C@@H](O[C@H]2[C@@H](O)C[C@H](O[C@H]3[C@@H](O)C[C@H](O[C@H]4CC[C@@]5(C)[C@H](CC[C@@H]6[C@@H]5C[C@@H](O)[C@]5(C)[C@@H](C7=CC(=O)OC7)CC[C@]65O)C4)O[C@@H]3C)O[C@@H]2C)C[C@H](O)[C@@H]1O` [digoxin]?
increase in AUC [5]: ≤ 16%; increase in Cmax [5]: ≤ 16%

Which results are given for `Cc1ncc2n1-c1ccc(Cl)cc1C(c1ccccc1F)=NC2` [midazolam]?
increase in AUC ([6]; midazolam co-administered with boceprevir): 5.3 fold; increase in AUC ([6]; midazolam co-administered with tipranavir/ritonavir): 26.9 fold

Which “P-gp inhibition (in vitro data)” value (P-gp) does the source give for `Cc1cnc(C(=O)N[C@H]2CCCCC/C=C\[C@@H]3C[C@@]3(C(=O)NS(=O)(=O)C3CC3)NC(=O)[C@@H]3C[C@@H](Oc4nc5ccccc5c5ccccc45)CN3C2=O)cn1` [paritaprevir] here?
The value was “potential inhibitors of P‐gp”.

Which “P-gp inhibition (in vitro data)” value (P-gp) does the source give for `CC(C)c1nc(CN(C)C(=O)N[C@H](C(=O)N[C@@H](Cc2ccccc2)C[C@H](O)[C@H](Cc2ccccc2)NC(=O)OCc2cncs2)C(C)C)cs1` [ritonavir] here?
Its value is “potential inhibitors of P‐gp”.
